Format in all cases: functional
Assay [1] has as its system Pseudomonas aeruginosa. Put plainly: Minimum inhibitory concentration for prevention of visible growth of Pseudomonas aeruginosa (1101-75 strain). In short, it runs like this: (§1)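 Agar dilution: organisms deposited onto antibiotic-containing agar plates with a Steers-type replicator. MIC taken as the lowest concentration preventing visible growth, given as the mean of duplicate determinations.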

The test system of assay [2] is Pseudomonas aeruginosa. Put plainly: Minimum inhibitory concentration for prevention of visible growth of Pseudomonas aeruginosa (18S-H strain). Summed up:
as §1

The test system of assay [3] is Staphylococcus aureus. Description: Minimum inhibitory concentration for prevention of visible growth of Staphylococcus aureus (95 strain). Summed up:
as §1

Assay [4] has as its system Staphylococcus aureus. Put plainly: Minimum inhibitory concentration for prevention of visible growth of Staphylococcus aureus (FDA 209P strain). In short, it runs like this:
as §1

Assay [5] relates to Candida albicans. Description: Minimum inhibitory concentration for prevention of visible growth of Candida albicans. In short, it runs like this:
as §1

Assay [6] deals with Beta-lactamase (Pseudomonas aeruginosa (strain ATCC 15692 / PAO1 / 1C / PRS 101 / LMG12228)) (UniProt P24735). Put plainly: Minimum protective concentration against beta-lactamase Pseudomonas aeruginosa (18S-H strain). In short, it runs like this: (§2)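 MPC is the lowest β-lactam concentration that protects the indicator from hydrolysis within 40 min under standard conditions. Compound stability was checked without enzyme in phosphate buffer pH 6.5 at 37 °C.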

For assay [7], the target named is Beta-lactamase (Staphylococcus aureus) (UniProt P00807). Description: Minimum protective concentration against beta-lactamase in Staphylococcus aureus (95 strain). Summed up:
as §2

Molecules are shown by their SMILES. Converted amounts (≈) assume the structure as drawn. A value given as a limit tells only on which side of the number the result lay.

Chain of Beta-lactamase (Pseudomonas aeruginosa (strain ATCC 15692 / PAO1 / 1C / PRS 101 / LMG12228)) (P24735 27-397 limits assumed): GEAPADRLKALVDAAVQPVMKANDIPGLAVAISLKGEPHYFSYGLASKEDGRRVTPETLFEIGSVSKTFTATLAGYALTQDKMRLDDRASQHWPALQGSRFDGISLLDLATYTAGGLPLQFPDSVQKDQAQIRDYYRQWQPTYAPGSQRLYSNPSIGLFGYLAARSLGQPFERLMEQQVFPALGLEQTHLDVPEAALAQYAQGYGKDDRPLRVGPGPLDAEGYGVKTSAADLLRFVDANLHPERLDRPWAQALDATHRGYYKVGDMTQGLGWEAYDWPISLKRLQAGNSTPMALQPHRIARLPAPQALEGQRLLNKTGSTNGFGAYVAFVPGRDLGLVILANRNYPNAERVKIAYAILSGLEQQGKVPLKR
Chain of Beta-lactamase (Staphylococcus aureus) (P00807 whole entry): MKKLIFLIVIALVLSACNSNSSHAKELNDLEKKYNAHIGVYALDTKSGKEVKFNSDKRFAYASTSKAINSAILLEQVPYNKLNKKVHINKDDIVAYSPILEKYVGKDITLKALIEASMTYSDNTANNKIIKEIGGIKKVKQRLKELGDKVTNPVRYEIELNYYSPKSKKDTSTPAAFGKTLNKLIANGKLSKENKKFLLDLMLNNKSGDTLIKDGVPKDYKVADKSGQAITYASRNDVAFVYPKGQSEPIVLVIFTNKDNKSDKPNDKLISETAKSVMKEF

Regarding `O=C(O)c1cccc(C(=O)c2cc(Cl)cc(C(=O)c3cccc(C(=O)O)c3O)c2O)c1O`, the minimal inhibitory concentration (MIC) (commonly the smallest concentration in the dilution series that meets the test's criterion for growth inhibition) in assay [1] is 2.54 µg/mL (≈ 5.56 µM); in assay [2] it was 3.06 µg/mL (≈ 6.7 µM); in assay [3], 22.2 µg/mL (≈ 48.6 µM); in assay [4] it was 18.2 µg/mL (≈ 40 µM); in assay [5], 19.1 µg/mL (≈ 41.9 µM).

For `Oc1ccccc1Cc1cc(Cl)cc(Cc2ccccc2O)c1O`, the MIC worked out at 0.07 µg/mL (≈ 0.205 µM) in assay [1]; 0.18 µg/mL (≈ 0.528 µM) in assay [2]; 0.58 µg/mL (≈ 1.7 µM) in assay [3]; 1.2 µg/mL (≈ 3.52 µM) in assay [4]; 2.06 µg/mL (≈ 6.04 µM) in assay [5].

`COC(=O)c1cccc(Cc2cc(Cl)cc(Cc3ccccc3O)c2O)c1O`: the MIC in assay [1] came out at 1.25 µg/mL (≈ 3.13 µM); in assay [2], 1.56 µg/mL (≈ 3.91 µM); in assay [3] it was 4.65 µg/mL (≈ 11.7 µM); in assay [4], 2.98 µg/mL (≈ 7.47 µM); in assay [5], 117 µg/mL (≈ 294 µM).

For `CO/N=C(\C(=O)N[C@@H]1C(=O)N2C(C(=O)O)=C(COC(C)=O)CS[C@H]12)c1csc(N)n1` [CEFOTAXIME], the MPC in assay [6] stood at 1.03 µg/mL; in assay [7], 2.72 µg/mL. For the same molecule, the minimum inhibitory concentration (MIC) in assay [1] is 69.9 µg/mL (≈ 153 µM); in assay [2], 135 µg/mL (≈ 296 µM); in assay [3], 40.6 µg/mL (≈ 89.1 µM); in assay [4] it was 1.7 µg/mL (≈ 3.73 µM); in assay [5] it was over 145 µg/mL.

For `CC(=O)OCC1=C(C(=O)O)N2C(=O)[C@@H](NC(=O)c3cccc(C(=O)c4cc(Cl)cc(C(=O)c5ccccc5O)c4O)c3O)[C@H]2SC1`, the MPC came to 93.5 µg/mL in assay [6] and 88.7 µg/mL in assay [7]. Further, the minimum inhibitory concentration (MIC) in assay [1] was found to be 0.79 µg/mL (≈ 1.18 µM); in assay [2], 0.38 µg/mL (≈ 0.57 µM); in assay [3], 0.45 µg/mL (≈ 0.675 µM); in assay [4] it was 0.78 µg/mL (≈ 1.17 µM); in assay [5], 14.2 µg/mL (≈ 21.3 µM).

Regarding `CNC(=O)c1cccc(Cc2cc(Cl)cc(Cc3ccccc3O)c2O)c1O`, the MIC in assay [1] came to 3.28 µg/mL (≈ 8.24 µM); in assay [2], 4.7 µg/mL (≈ 11.8 µM); in assay [3], 6.63 µg/mL (≈ 16.7 µM); in assay [4] it was 7.35 µg/mL (≈ 18.5 µM); in assay [5], 114 µg/mL (≈ 287 µM).

`CC(=O)OCC1=C(C(=O)O)N2C(=O)[C@@H](NC(=O)c3cccc(Cc4cc(Cl)cc(Cc5ccccc5O)c4O)c3O)[C@H]2SC1`: the MPC in assay [6] came out at 99.8 µg/mL; in assay [7], 95.2 µg/mL. Also, the minimum inhibitory concentration (MIC) was found to be 0.28 µg/mL (≈ 0.438 µM) in assay [1]; 0.45 µg/mL (≈ 0.704 µM) in assay [2]; 0.28 µg/mL (≈ 0.438 µM) in assay [3]; 0.35 µg/mL (≈ 0.548 µM) in assay [4]; 28.3 µg/mL (≈ 44.3 µM) in assay [5].

For the molecule `O=C(O)[C@H]1/C(=C/CO)O[C@@H]2CC(=O)N21`, the values for the MPC in assay [6] and in assay [7] were 3 µg/mL and 0.38 µg/mL, respectively.

For the molecule `Oc1ccccc1Cc1cccc(Cc2ccccc2O)c1O`, the MIC in assay [1], in assay [2], in assay [3], in assay [4] and in assay [5] was over 145 µg/mL each time.

For the molecule `O=C(O)c1cccc(Cc2cc(Cl)cc(Cc3ccccc3O)c2O)c1O`, the MIC in assay [1] worked out at 0.02 µg/mL (≈ 0.052 µM); in assay [2] it was 0.1 µg/mL (≈ 0.26 µM); in assay [3] it was 0.43 µg/mL (≈ 1.12 µM); in assay [4], 0.86 µg/mL (≈ 2.23 µM); in assay [5], 1.43 µg/mL (≈ 3.72 µM).

`O=C(COc1ccccc1)N[C@@H]1C(=O)N2C(C(=O)O)=C(COC(=O)c3cccc(C(=O)c4cc(Cl)cc(C(=O)c5ccccc5O)c4O)c3O)CS[C@H]12`: the MPC in assay [6] is 5.98 µg/mL; in assay [7] it was 4.81 µg/mL. Moreover, the minimal inhibitory concentration (MIC) in assay [1] was found to be 1.37 µg/mL (≈ 1.8 µM); in assay [2] it was 3.13 µg/mL (≈ 4.12 µM); in assay [3], 2.1 µg/mL (≈ 2.77 µM); in assay [4], 0.9 µg/mL (≈ 1.19 µM); in assay [5] it was 6.47 µg/mL (≈ 8.52 µM).

On to `CC(=O)Oc1ccccc1Cc1cc(Cl)cc(Cc2ccccc2OC(C)=O)c1OC(C)=O`, for which the MIC in assay [1], in assay [2], in assay [3], in assay [4] and in assay [5] was over 145 µg/mL each time.

As to `O=C(O)c1cccc(Cc2cc(Cl)cc(Cc3cccc(C(=O)O)c3O)c2O)c1O`, the minimum inhibitory concentration (MIC) in assay [1] was found to be 0.86 µg/mL (≈ 2.01 µM); in assay [2] it was 1.32 µg/mL (≈ 3.08 µM); in assay [3], 4.15 µg/mL (≈ 9.68 µM); in assay [4] it was 3.25 µg/mL (≈ 7.58 µM); in assay [5], 16.5 µg/mL (≈ 38.5 µM).

For the molecule `O=C(COc1ccccc1)N[C@@H]1C(=O)N2C(C(=O)O)=C(COC(=O)c3cccc(Cc4cc(Cl)cc(Cc5ccccc5O)c4O)c3O)CS[C@H]12`, the figures for the MPC in assay [6] and in assay [7] were 6.74 µg/mL and 7.08 µg/mL, respectively. In addition, the minimum inhibitory concentration (MIC) came to 0.98 µg/mL (≈ 1.34 µM) in assay [1]; 1.24 µg/mL (≈ 1.7 µM) in assay [2]; 1.2 µg/mL (≈ 1.64 µM) in assay [3]; 0.41 µg/mL (≈ 0.561 µM) in assay [4]; 5.86 µg/mL (≈ 8.01 µM) in assay [5].

As for `COC(=O)c1cccc(C(=O)c2cc(Cl)cc(C(=O)c3ccccc3O)c2O)c1O`, the minimum inhibitory concentration (MIC) in assay [1] is 5.78 µg/mL (≈ 13.5 µM); in assay [2], 4.3 µg/mL (≈ 10.1 µM); in assay [3] it was 15.3 µg/mL (≈ 35.9 µM); in assay [4] it was 14.7 µg/mL (≈ 34.4 µM); in assay [5], 125 µg/mL (≈ 294 µM).

On to `Oc1ccc(Br)cc1Cc1cc(Cl)cc(Cc2cc(Br)ccc2O)c1O`, for which the minimum inhibitory concentration (MIC) in assay [1] came out at 39.4 µg/mL (≈ 79 µM); in assay [2] it was 36.7 µg/mL (≈ 73.6 µM); in assay [3], 49 µg/mL (≈ 98.2 µM); in assay [4], 45 µg/mL (≈ 90.3 µM); in assay [5], 115 µg/mL (≈ 231 µM).

As to `CNC(=O)c1cccc(C(=O)c2cc(Cl)cc(C(=O)c3ccccc3O)c2O)c1O`, the MIC in assay [1] is 6.03 µg/mL (≈ 14.2 µM); in assay [2], 8.32 µg/mL (≈ 19.5 µM); in assay [3] it was 17.8 µg/mL (≈ 41.7 µM); in assay [4], 18.1 µg/mL (≈ 42.6 µM); in assay [5], 120 µg/mL (≈ 281 µM).

`CC(=O)OCC1=C(C(=O)O)N2C(=O)[C@@H](NC(=O)COc3ccccc3)[C@H]2SC1`: the MPC is 0.97 µg/mL in assay [6] and 1.35 µg/mL in assay [7]. The MIC was over 145 µg/mL in assay [1]; over 145 µg/mL in assay [2]; over 145 µg/mL in assay [3]; 0.7 µg/mL (≈ 1.72 µM) in assay [4]; over 145 µg/mL in assay [5].

As for `O=C(O)c1cccc(C(=O)c2cc(Cl)cc(C(=O)c3ccccc3O)c2O)c1O`, the MIC in assay [1] amounted to 0.17 µg/mL (≈ 0.412 µM); in assay [2] it was 0.26 µg/mL (≈ 0.63 µM); in assay [3], 0.98 µg/mL (≈ 2.37 µM); in assay [4] it was 3.67 µg/mL (≈ 8.89 µM); in assay [5] it was 3.7 µg/mL (≈ 8.96 µM).

`CC(=O)Oc1ccc(Br)cc1Cc1cc(Cl)cc(Cc2cc(Br)ccc2OC(C)=O)c1OC(C)=O`: the MIC in assay [1], in assay [2], in assay [3], in assay [4] and in assay [5] was over 145 µg/mL each time.

For the origin of these results see ChEMBL document CHEMBL1130378, “Cephalosporin 3'-phloroglucide esters and 7-(phloroglucidamido) cephalosporins as novel antibacterial agents” (1997).
